Measured values from different studies.
Protocols differ between the studies behind these lines.
Target: Tyrosine-protein kinase Lck (LCK, Homo sapiens, UniProt P06239)

CN1CCN(C(=O)c2ccc(NC(=O)Nc3ccc(N(C)c4ccnc(Nc5ccc(CS(C)(=O)=O)cc5)n4)cc3)cc2)CC1 — remaining binding (binding; competition with immobilised ligand; 1 µM): 85%
CC#CC(=O)N1CCC[C@H]1c1nc(-c2ccc(C(=O)Nc3ccccn3)cc2)c2c(N)nccn12 — inhibition (enzyme activity; inhibitor; 1 µM): 10%
C#Cc1cnc(Nc2ccc(CO)cc2)nc1Nc1ccccc1C(=O)NC — remaining activity (enzyme activity; inhibitor; 1 µM): 2.4%
C1=C/COCc2cc(ccc2OCCN2CCCC2)Nc2nccc(n2)-c2cccc(c2)COC/1 — remaining binding (binding; 0.1 µM): 53%
C=CC(=O)N1CCC[C@@H](n2nc(-c3ccc(Oc4ccccc4)cc3)c3c(N)ncnc32)C1 — inhibition (enzyme activity; inhibitor; 1 µM): 99%
C#Cc1cc(-c2cc(Nc3nc(N[C@@H](C)c4ccc(F)cn4)ncc3Cl)n[nH]2)ccc1C=O — inhibition (enzyme activity; inhibitor; 0.2 µM): 78.9%
C#Cc1cnc(Nc2ccc(CO)nc2)nc1Nc1ccccc1S(C)(=O)=NC#N (stereo not shown) — remaining activity (enzyme activity; inhibitor; 1 µM): 12.7%
C[C@H]1CC[C@H](n2c3cnccc3c3cnc(Nc4ccc5c(n4)CCN(C(=O)CO)C5)nc32)CC1 — remaining binding (binding; competition with immobilised ligand; 1 µM): 49%
CCCCC(=O)Nc1ccc(-c2ccc3ncn(CCC)c(=O)c3c2)cn1 — remaining binding (binding; competition with immobilised ligand; 0.5 µM): 100%
CNC(=O)c1ccccc1Nc1nc(Nc2ccc(CO)nc2)ncc1Cl — remaining activity (enzyme activity; inhibitor; 1 µM): 3.38%
